# Compound activity: PubChem BioAssay, several laboratories
# MPTP block: mitochondrial permeability transition pore inhibitors, primary screen, biochemical, isolated mouse mitochondria, absorbance; Ca2+ swelling absorbance, 30 min; AID 602449, 2012; actives 1.4% (n = 360,000); inhibition, % at 10 µM;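 active = inhibition of 50% or more, scaled per plate between neutral and stimulator controls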;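 also: 0% = DMSO wells given calcium and 100% = 1 mM EGTA wells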
# TbMetRS inhib: T. brucei MetRS inhibitors, primary screen, biochemical, luminescence. methionyl-tRNA synthetase (Trypanosoma brucei brucei). purified T. brucei MetRS, ATP depletion, Kinase-Glo luminescence. inhibition, % at 11.9 µM. actives 0.4% (n = 360,000);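 active = inhibition above a per-plate cutoff of the control wells' mean inhibition plus 3 SD, cut at about 5.5% in these data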;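 also: 0% = DMSO wells median and 100% = median of wells with control inhibitor compound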
#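 Test system: purified T. brucei MetRS enzyme. Also added: ATP, methionine and E. coli bulk tRNA substrates. Compound: 11.9 µM single point. Schedule: 15 min enzyme-compound preincubation, 2 h reaction, 10 min detection, 25 °C. Signal: luciferase luminescence of residual ATP, Kinase-Glo. Evaluation: percent inhibition versus plate control medians. Controls: DMSO wells, low control.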
# CHOP inhibitor: inhibitors of CHOP promoter induction, primary screen, cell-based, unfolded protein response, luciferase reporter. inhibition, % at 10 µM. AID 2732, 2010. CHO-K1 CHOP-promoter luciferase, tunicamycin-induced, 15-18 h. actives 3.8% (n = 220,000);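 active = compounds that reduced the stress-induced luciferase reporter signal by more than about 70% of percent inhibition, limit read from the data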;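 also: 0% = tunicamycin plus vehicle and 100% = wells without tunicamycin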
# NR3A LBD binder: binders of NR3A ligand-binding domain, primary screen, biophysical, differential scanning fluorimetry, uHTS | actives 2.5% (n = 340,000) | Tm shift relative to glycine control, % at 25 µM | NR3A LBD differential scanning fluorimetry, Tm shift; 0% = protein alone, 100% = glycine-bound protein | Glutamate receptor ionotropic, NMDA 3A (GRIN3A) ligand-binding domain;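 active = melting temperature shift of at least 10% of the positive control shift, at one fixed dose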
# EBV gp42 inh: Epstein-Barr virus gp42 inhibitors, primary screen, biochemical, uHTS, fluorescence polarization. Glycoprotein 42 (Epstein-Barr virus (strain AG876)), Q1HVG2. Fluorescence polarization binding assay, mP read-out. inhibition, % (tested at 21.74 µM). actives 0.42% (n = 220,000). AID 1085, 2008; in the data active = inhibition above about 50%
# Target sequence (Q1HVG2 whole entry, looked up): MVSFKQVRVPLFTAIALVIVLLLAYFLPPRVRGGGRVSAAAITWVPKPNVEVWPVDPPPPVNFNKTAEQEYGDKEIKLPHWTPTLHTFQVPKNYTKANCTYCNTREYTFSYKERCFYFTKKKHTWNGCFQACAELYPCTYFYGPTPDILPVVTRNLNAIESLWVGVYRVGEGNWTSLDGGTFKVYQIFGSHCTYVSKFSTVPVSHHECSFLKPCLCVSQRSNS
# WT yeast gro inh: growth inhibition of WT strain, primary screen, mitochondrial fusion inhibitor project, WT and mutant strains, chemical genetic. inhibition, % at 10 µM. AID 1362, 2008. mitochondrial fusion phenotypic screen. actives 2.1% (n = 190,000); in the data active = inhibition above about 58%; tested in S. cerevisiae
# CHOP confirm: retest of CHOP induction inhibitors, confirmation, cell-based; shares compounds with CHOP inhibitor; CHO-CHOP promoter luciferase reporter, tunicamycin-induced, luminescence; inhibition, % at 10 µM; actives 45% (n = 2,100);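 active = mean of three repeat readings of reporter signal inhibition above a set limit, cut at about 70% in these data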;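 also: 0% = tunicamycin plus vehicle and 100% = wells lacking tunicamycin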
# Rh123 counter: fluorescence retest of MPTP screen hits in isolated mitochondria, single concentration | shares compounds with MPTP block | membrane potential, Rhodamine 123 fluorescence | inhibition, % at 10 µM | actives 78% (n = 5,000) | AID 624504, 2012; in the data active = inhibition above about 22%;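 also: 0% = DMSO vehicle and 100% = positive control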
# MPTP abs DR: mitochondrial permeability transition pore inhibitors, dose response, biochemical, absorbance, uHTS hits. shares compounds with MPTP block. isolated mitochondria swelling. IC50, µM. actives 58% (n = 780). AID 651561, 2012; in the data active = IC50 below about 20 µM
# MPTP counter DR: fluorescent counter-screen in isolated mitochondria, dose response, counter-screen for MPTP inhibitor project, biochemical, fluorescence, uHTS hits. shares compounds with MPTP block. isolated mitochondria counterscreen, fluorescence read-out. IC50, µM. actives 49% (n = 780). AID 651564, 2012; in the data active = IC50 below about 80 µM
# Tb MetRS conf: T. brucei MetRS inhibitors, confirmation, biochemical, luminescence | shares compounds with TbMetRS inhib | T. brucei MetRS enzyme, luminescence (ATP depletion) | inhibition, % at 11.9 µM | actives 93% (n = 1,400) | AID 624412, 2012; in the data active = inhibition above about 7%
# Jurkat cytotox: Jurkat T cell cytotoxicity, cytotoxicity control for T. brucei MetRS inhibitor project, luminescence, high throughput | shares compounds with TbMetRS inhib | Jurkat cells viability, ATP luminescence | inhibition, % at 8.3 µM | actives 12% (n = 1,400) | AID 624413, 2012; in the data active = inhibition above about 15%;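 also: 0% = vehicle and 100% = reference inhibitor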
# Tb MetRS inh FP: T. brucei MetRS inhibitors, orthogonal assay for T. brucei MetRS inhibitor project, biochemical, fluorescence polarization | shares compounds with TbMetRS inhib | purified T. brucei MetRS | inhibition, % at 11.9 µM | actives 44% (n = 1,400) | AID 651607, 2012; in the data active = inhibition above about 17%;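 also: 0% = vehicle wells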
# * = called active by the depositor; i = inactive; . = no result shown. Shown are actives, neighbours in structure and some others; about 6.4% of the full set was active somewhere.
SMILES,MPTP block,TbMetRS inhib,CHOP inhibitor,NR3A LBD binder,EBV gp42 inh,WT yeast gro inh,Rh123 counter,others
CCc1cccc(NC(=O)Cn2cc(C=O)c3ccccc32)c1,72.6*,9.0*,51.8,-0.9,-13.4,-15.9,49.6*,Tb MetRS conf=18.8*;Jurkat cytotox=14.3;Tb MetRS inh FP=11.8
O=C(NNc1nc2ccccc2s1)Nc1ccc(F)cc1,3.4,-1.0,22.3,-12.8,-6.2,.,.,
O=C(Nc1ccccc1)Nc1cc(OCC(F)(F)F)cc(OCC(F)(F)F)c1,77.4*,6.9*,106.7*,40.7*,1.7,86.0*,63.0*,CHOP confirm=125.5*;Tb MetRS conf=15.0*;Jurkat cytotox=89.1*;Tb MetRS inh FP=71.8*
O=S(=O)(Nc1c(F)cccc1F)c1ccc2c(c1)OCCO2,0.4,-0.4,.,-0.8,.,.,.,
COc1ccccc1CCC(=O)NC1CCCN(c2ccc(C(F)(F)F)cn2)C1 (stereo not given),-0.4,0.0,.,0.0,.,.,.,
c1ccc2c(CCNc3ncnc4nc[nH]c34)cccc2c1,64.0*,42.5*,44.1,-2.1,-5.3,-16.8,32.9*,Tb MetRS conf=58.0*;Jurkat cytotox=9.5;Tb MetRS inh FP=34.8*
COc1ccc(OCCCCn2c(CO)nc3ccccc32)cc1,0.6,-0.6,.,0.0,.,.,.,
COc1ccc(OC)c(S(=O)(=O)NC(C)c2cnn(-c3ccccn3)c2C)c1 (stereo not given),1.3,-0.4,.,0.5,.,.,.,
CCCC1=NN(c2ccc([N+](=O)[O-])cc2)C(=O)/C1=C\N(C)C,77.7*,0.8,11.4,-8.3,-0.7,9.9,25.6*,
Cc1ccc(C(C)C)c(OCC(=O)Nc2ccccc2N2CCN(C)CC2)c1,83.1*,-1.2,77.5*,-6.8,-9.7,-29.1,-7.2,MPTP abs DR=i;MPTP counter DR=>80
Cc1ccc(-c2csc(NC(=O)CSc3nnc4c(n3)[nH]c3ccccc34)n2)cc1,87.5*,7.7*,101.1*,21.4*,-8.5,27.6,55.5*,CHOP confirm=49.5;Tb MetRS conf=15.5*;Jurkat cytotox=18.4*;Tb MetRS inh FP=9.1
C/C(=N\NC(=S)Nc1ccccc1C)c1cc2ccccc2o1,2.9,-0.5,27.9,-5.2,-16.6,.,.,
Cc1ccc(SCCC(=O)N/N=C/c2ccccc2O)cc1,52.2*,17.9*,46.9,-32.0,-5.5,23.9,44.6*,Tb MetRS conf=80.3*;Jurkat cytotox=12.6;Tb MetRS inh FP=51.1*
COC(=O)C1=C(O)/C(=C\c2ccc(CNS(=O)(=O)c3ccccc3)o2)N=C1C,3.5,0.6,-31.8,-0.7,-13.3,-0.1,.,
O=[N+]([O-])c1ccc(N2CCN(c3ccccc3O)CC2)c(Cl)c1,10.9,7.0*,96.2*,-2.0,4.7,4.6,.,CHOP confirm=17.2;Tb MetRS conf=12.1*;Jurkat cytotox=18.3*;Tb MetRS inh FP=0.9
COc1ccc2nc(NC(=O)c3ccccc3F)sc2c1,0.8,-2.5,.,-17.7,.,.,.,
CCOC(=O)c1c(C)sc2c1N(C(=O)CCl)c1cc(Cl)ccc1S2,-1.4,-0.5,.,1.2,-18.4,39.6,.,CHOP confirm=-24.3
O=C(CSc1nc2c(sc3ccccc32)c(=O)n1CCO)NCc1ccco1,2.5,-1.0,-33.2,0.2,1.5,0.8,.,
CN(C)c1ccc(/C=C/c2ccc3ccccc3[n+]2C)cc1,108.6*,-2.6,70.2*,-3.0,-81.6,86.9,68.2*,
COc1ccccc1NS(=O)(=O)c1cccc(NC(=O)Nc2cccc(Cl)c2)c1,81.2*,31.1*,101.4*,23.5*,-8.3,-9.3,75.6*,CHOP confirm=51.4;Tb MetRS conf=41.1*;Jurkat cytotox=7.3;Tb MetRS inh FP=71.9*
CCC(c1nnnn1C1CCCC1)N1CCN(Cc2ccccc2)CC1 (stereo not given),0.7,-0.6,46.3,-0.4,-5.4,-8.8,.,
CC(=O)N1CCN(C23CC4CC(CC(C4)C2)C3)CC1,-0.5,0.3,.,-0.9,.,.,.,
CC(=O)c1ccc(Nc2nc3ccccc3nc2NS(=O)(=O)c2cccs2)cc1,82.9*,-0.1,.,-1.9,.,.,31.7*,
CC(C)(O)C(=O)N=Nc1c(O)[nH]c2ccccc12,-0.5,-0.3,-29.9,4.4,-7.0,-0.4,.,
COc1cccc(N2CCN(c3ncnc4c3[nH]c3ccc(F)cc34)CC2C)c1 (stereo not given),99.6*,8.5*,.,5.5,-25.0,79.1*,92.7*,Tb MetRS conf=11.9*;Jurkat cytotox=95.4*;Tb MetRS inh FP=13.6
SMILES,MPTP block,TbMetRS inhib,CHOP inhibitor,NR3A LBD binder,EBV gp42 inh,WT yeast gro inh,Rh123 counter,others
Cc1ccc(NC(=S)Nc2cccc3cnccc23)cc1,2.0,0.2,14.7,-21.9,-10.0,47.6,.,
O=S(=O)(Nc1cc2nc3ccccc3nc2n1Cc1ccccc1)c1ccc(Cl)cc1,58.0*,32.3*,92.5*,11.9*,121.2*,-5.1,35.6*,Tb MetRS conf=96.3*;Jurkat cytotox=1.9;Tb MetRS inh FP=76.0*
CCN(c1ccccc1)S(=O)(=O)c1ccc(C(=O)Nc2ncccc2C)cc1,-1.1,-0.6,.,1.0,.,.,.,
N=c1n(Cc2ccccc2)c2ccccc2n1CC(O)COc1ccc(Cl)cc1Cl (stereo not given),73.6*,10.3*,109.1*,-0.8,-4.0,93.8*,15.5,CHOP confirm=92.3*;Tb MetRS conf=18.5*;Jurkat cytotox=76.7*;Tb MetRS inh FP=8.9
CCNC(=S)NNC(=O)c1cc(-c2ccccc2C)nc2ccccc12,-0.2,0.0,13.6,-8.3,5.8,-11.2,.,
O=C(Nc1ccccc1)Nc1nnc(CSCc2ccccc2Cl)s1,89.7*,11.7*,90.2*,30.3*,-0.2,13.8,92.4*,Tb MetRS conf=61.0*;Jurkat cytotox=-1.5;Tb MetRS inh FP=54.6*
